Reference: ChEMBL document CHEMBL1671697, “Lipophilic bisphosphonates are potent inhibitors of Plasmodium liver-stage growth” (Antimicrob Agents Chemother, 2010)
“And” between values parts separate entries of the source, which are not always exact repeats. Equal entries are not always repeated. The source made the active and inactive calls. The rule behind the calls is not given here.

Key:
Plasmodium berghei [1] = test: Antimalarial activity against Plasmodium berghei NK65 infected in human HepG2 cells after 48 hrs by RT-PCR; format: functional, organism-based; conditions: NK65, HepG2, 48 h
Outline: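 P. berghei NK65 sporozoites (10,000 per well) added to human HepG2 monolayers seeded the day before, in DMEM with 10% FBS, with compound diluted in PBS; 37°C, 5% CO2, 48 h. Medium and compound were renewed at 24 h. Parasite 18S rRNA copies were quantified by real-time PCR against a plasmid standard and expressed relative to untreated control. IC50 was obtained by nonlinear regression.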

[2] = Cytotoxicity against human HepG2 cells after 22 hrs; format: cell-based; conditions: read-out: TC50
Outline: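 HepG2 cells were seeded at 70% confluence the day before treatment, then exposed to a range of inhibitor concentrations for 22 h at 37°C, 5% CO2. CellTiter One reagent was then added for 2 h more, and OD495 was read. IC50 (TC50) was fit by nonlinear regression of percent viable cells against concentration.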

Plasmodium berghei [3] = test: (§1) Antiplasmodial activity against Plasmodium berghei NK65 infected in 12 wk old BALB/c mouse assessed as prepatent period at 5 mg/kg, ip administered once daily via a regimen of day 2, 1 pre-infection, on the day of infection followed by day 1 and 2 postinfection […] by microscopic analysis; format: functional; conditions: route intraperitoneal
Plasmodium berghei [4] = test: Antiplasmodial activity against Plasmodium berghei NK65 infected in 12 wk old C57BL/6 mouse assessed as prepatent period at 0.5 mg/kg, ip administered once daily via a regimen of day 2, 1 pre-infection, on the day of infection followed by day 1 postinfection for 4 days by microscopic analysis; format: functional; conditions: route intraperitoneal
Plasmodium berghei [5] = test: (§2) Antiplasmodial activity against Plasmodium berghei NK65 infected in 12 wk old C57BL/6 mouse assessed as prepatent period at 1.5 mg/kg, ip administered once daily via a regimen of day 2, 1 pre-infection, on the day of infection followed by day 1 and 2 postinfection for 5 days by microscopic analysis; format: functional; conditions: route intraperitoneal
Plasmodium falciparum [6] = test: Antiplasmodial activity against chloroquine-sensitive Plasmodium falciparum 3D7 assessed as suppression of parasitemia by microscopic analysis
Plasmodium falciparum [7] = test: Antiplasmodial activity against chloroquine-resistant Plasmodium falciparum W2mef assessed as suppression of parasitemia by microscopic analysis
Plasmodium berghei [8] = test: as §2, with “against 5 X 10^6 blood stream” for “against”; format: functional; conditions: route intraperitoneal
Outline: (§3)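 Mice, five per group, were dosed i.p. daily for 5 days and challenged on day 0 with 5 × 10^6 blood-stage P. berghei parasites. Parasitemia was monitored by blood smear, and the delay in prepatent period was recorded.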

Plasmodium berghei [9] = test: as §2, with “activity against 5 X 10^6 blood stream Plasmodium berghei” for “activity against Plasmodium berghei”, “assessed as delay in prepatent period” for “assessed as prepatent period”; format: functional; conditions: route intraperitoneal; outline: as §3
Plasmodium berghei [10] = test: as §2, with “against 5 X 10^6 blood stream” for “against”, “parasitemia” for “prepatent period”; format: functional; conditions: route intraperitoneal; outline: as §3
[11] = Inhibition of Plasmodium vivax GGPPS
[12] = Inhibition of Plasmodium vivax FPPS
[13] = Partition coefficient, log P of the compound; format: physicochemical; conditions: octanol/water
Plasmodium berghei [14] = test: (§4) Antiplasmodial activity against 3000 Plasmodium berghei NK65 liver stage sporozoites infected in 12 wk old C57BL/6 mouse assessed as delay in prepatent period at 1.5 mg/kg, ip administered once daily via a regimen of day 2, 1 pre-infection, on the day of infection followed by day 1 and 2 postinfection for 5 days by microscopic analysis; format: functional; conditions: route intraperitoneal
Outline: (§5)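 Mice were given compound i.p. once daily from 2 days before to 2 days after sporozoite challenge (5 doses). Challenge was 3,000 infectious P. berghei sporozoites. Parasitemia was followed by blood smear until 3–5%, then mice were sacrificed. Complete protection means no blood-stage parasites in smears; observation lasted 28 days.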

Plasmodium berghei [15] = test: Antiplasmodial activity against Plasmodium berghei NK65 infected in C57BL/6 mouse assessed as completed protection of mouse, ip administered once daily via a regimen of day 2, 1 pre-infection, on day of infection followed by a regimen of day 1 and 2 post infection for 5 days measured after 28 days; format: functional, organism-based; outline: as §5
Plasmodium berghei [16] = test: as §2, with “at 0.8” for “at 1.5”, “day 1, 2” for “day 1”, “and 3 days” for “and 2”, “[…]” for “for 5”; format: functional; conditions: route intraperitoneal
Plasmodium berghei [17] = test: as §4, with “0.8” for “1.5”; format: functional; conditions: route intraperitoneal; outline: as §5
Plasmodium berghei [18] = test: (§6) Antiplasmodial activity against Plasmodium berghei NK65 infected in 12 wk old C57BL/6 mouse assessed as prepatent period at 2 mg/kg, ip administered once daily via a regimen of day 2, 1 pre-infection, on the day of infection followed by day 1 and 2 postinfection for 5 days by microscopic analysis; format: functional; conditions: route intraperitoneal
Plasmodium berghei [19] = test: as §4, with “2” for “1.5”; format: functional; conditions: route intraperitoneal; outline: as §5
Plasmodium berghei [20] = test: Antiplasmodial activity against Plasmodium berghei NK65 infected in 12 wk old BALB/c mouse assessed as prepatent period at 20 mg/kg, ip administered once daily via regimen of 1 preinfection, on day of infection followed by regimen of 1 day post infection for 3 days by microscopic analysis; format: functional; conditions: route intraperitoneal
Plasmodium berghei [21] = test: Antiplasmodial activity against Plasmodium berghei NK65 infected in 12 wk old BALB/c mouse assessed as prepatent period at 5 mg/kg, ip administered once daily on the day of infection followed by day 1 postinfection for 2 days by microscopic analysis; format: functional; conditions: route intraperitoneal
Plasmodium berghei [22] = test: Antiplasmodial activity against Plasmodium berghei NK65 infected in 12 wk old BALB/c mouse assessed as prepatent period at 17 mg/kg, ip administered once daily on the day of infection followed by day 1 postinfection for 2 days by microscopic analysis; format: functional; conditions: route intraperitoneal
Plasmodium berghei [23] = test: as §6, with “in 8” for “in 12”, “at 20” for “at 2”, “day” for “day 2,”, “day 1, 2” for “day 1”, “and 3 days” for “and 2”, “[…]” for “for 5”; format: functional; conditions: route intraperitoneal
Plasmodium berghei [24] = test: Antiplasmodial activity against Plasmodium berghei NK65 infected in 8 wk old C57BL/6 mouse assessed as prepatent period at 20 mg/kg, ip administered once daily via regimen of […], on the day of infection followed by day 1 postinfection for 4 days by microscopic analysis; format: functional; conditions: route intraperitoneal
Plasmodium berghei [25] = test: Antiplasmodial activity against Plasmodium berghei NK65 infected in 12 wk old C57BL/6 mouse assessed as prepatent period at 20 mg/kg, ip administered once daily via a regimen of day 1 pre-infection, on the day of infection followed by day 1 postinfection for 3 days by microscopic analysis; format: functional; conditions: route intraperitoneal
Plasmodium berghei [26] = test: Antiplasmodial activity against Plasmodium berghei NK65 infected in 12 wk old C57BL/6 mouse assessed as prepatent period at 10 mg/kg, ip administered once daily via a regimen of day 2, 1 days pre-infection, on the day of infection followed by day 1 postinfection for 4 days by microscopic analysis; format: functional, organism-based; parameters: dose 10 mg/kg
Plasmodium berghei [27] = test: Antiplasmodial activity against Plasmodium berghei NK65 infected in 12 wk old C57BL/6 mouse assessed as prepatent period at 10 mg/kg, ip administered once daily via a regimen of day 1 pre-infection, on the day of infection followed by day 1 postinfection for 3 days by microscopic analysis; format: functional, organism-based; parameters: dose 10 mg/kg
Plasmodium berghei [28] = test: as §6, with “against 5 X 10^6 blood stream” for “against”, “at 20” for “at 2”; format: functional; conditions: route intraperitoneal; outline: as §3
Plasmodium berghei [29] = test: (§7) Antiplasmodial activity against 5 X 10^6 blood stream Plasmodium berghei NK65 infected in 12 wk old C57BL/6 mouse assessed as delay in prepatent period at 20 mg/kg, ip administered once daily via a regimen of day 2, 1 pre-infection, on the day of infection followed by day 1 and 2 postinfection for 5 days by microscopic analysis; format: functional; conditions: route intraperitoneal; outline: as §3
Plasmodium berghei [30] = test: as §7, with “parasitemia” for “delay in prepatent period”; format: functional; conditions: route intraperitoneal; outline: as §3
Plasmodium berghei [31] = test: as §4, with “20” for “1.5”; format: functional; conditions: route intraperitoneal; outline: as §5
Plasmodium berghei [32] = test: as §1, with “period assessed as complete suppression of parasitemia” for “period”, “at 20” for “at 5”; format: functional; conditions: route intraperitoneal
Plasmodium berghei [33] = test: Antiplasmodial activity against Plasmodium berghei NK65 infected in 14 wk old C57BL/6 mouse assessed as prepatent period at 5 mg/kg, ip administered once daily via a regimen of day 2, 1 pre-infection, on the day of infection followed by day 1 and 2 postinfection […] by microscopic analysis; format: functional, organism-based; parameters: dose 5 mg/kg
Plasmodium berghei [34] = test: Antiplasmodial activity against Plasmodium berghei NK65 infected in 12 wk old C57BL/6 mouse assessed as prepatent period at 5 mg/kg, ip administered once daily via a regimen of day 2, 1 pre-infection, on the day of infection followed by day 1 and 2 postinfection for 5 days by microscopic analysis; format: functional; conditions: route intraperitoneal
Plasmodium berghei [35] = test: as §4, with “5” for “1.5”; format: functional; conditions: route intraperitoneal; outline: as §5

Row | Compound | IC50 (Plasmodium berghei [1]) [µM] | CC50 at 22 h [2] [µM] | IC50 (Plasmodium falciparum [6]) [µM] | IC50 (Plasmodium falciparum [7]) [µM] | IC50 [11] [µM] | Ki [11] [µM] | IC50 [12] [µM] | Ki [12] [µM] | other results
1 | CCCCCCCCCCOc1ccc[n+](CC(P(=O)([O-])O)P(=O)(O)O)c1 (configuration not stated) | 10 | 2000 | 0.67 | 0.59 | 0.56 | 0.013 | 1.5 | 0.043 | Activity (Plasmodium berghei [3]): >28 days; Activity (Plasmodium berghei [4]): 3 days; Activity (Plasmodium berghei [5]): >28 days; Activity (Plasmodium berghei [8]): 5 days; Activity (Plasmodium berghei [9]): 4 days; Activity (Plasmodium berghei [10]): 0.01%; logP ([13]; read-out: logP): -1.2; Activity (Plasmodium berghei [14]): >28 days; Activity (Plasmodium berghei [15]): Active
2 | CC[C@H](C)C(=O)O[C@H]1C[C@H](O)C=C2C=C[C@H](C)[C@H](CC[C@@H](O)C[C@@H](O)CC(=O)O)[C@H]21 [PRAVASTATIN SODIUM] | > 200 |  |  |  |  |  |  |  | 
3 | CCCCCCCCN(C)CC(P(=O)(O)O)P(=O)(O)O | 8.8 | 1000 | 0.65 | 2 | 0.63 | 0.015 | 1.5 | 0.043 | Activity (Plasmodium berghei [16]): 7 days; logP [13]: -4.1; Activity (Plasmodium berghei [17]): 3 days
4 | CCCCCCCCCCN(C)CC(P(=O)(O)O)P(=O)(O)O | 8 | 1000 | 0.45 | 2.2 | 0.7 | 0.016 | 1.5 | 0.043 | Activity (Plasmodium berghei [18]): 9 days; logP ([13]; read-out: logP): -3.4; Activity (Plasmodium berghei [19]): 5 days
5 | O=P(O)(O)C(O)(Cc1cccnc1)P(=O)(O)O [RISEDRONIC ACID] | 16 | 13000 | 1.2 | 1.4 | 1.1 | 0.024 | 1.7 | 0.048 | Activity (Plasmodium berghei [20]): 0.5 days; Activity (Plasmodium berghei [21]): 0.5 days; Activity (Plasmodium berghei [22]): 1 days; Activity (Plasmodium berghei [23]): 6 days; Activity (Plasmodium berghei [24]): 4 days; Activity (Plasmodium berghei [25]): 2.5 days; Activity (Plasmodium berghei [26]): inactive; Activity (Plasmodium berghei [27]): inactive; Activity (Plasmodium berghei [28]): 2 days; Activity (Plasmodium berghei [29]): 1 days; Activity (Plasmodium berghei [30]): 0.09%; logP [13]: -5.5; Activity (Plasmodium berghei [31]): 4 days; Activity (Plasmodium berghei [32]): 8 days and 3 days
6 | COC(=O)[C@H](CC(C)C)NC(=O)c1ccc(NC[C@@H](N)CS)cc1-c1cccc2ccccc12 | 30 |  |  |  |  |  |  |  | Activity (Plasmodium berghei [33]): inactive; Activity (Plasmodium berghei [34]): 4 days; Activity (Plasmodium berghei [35]): 0 days
7 | NCCC(O)(P(=O)(O)O)P(=O)(O)O [PAMIDRONIC ACID] | > 200 |  |  |  |  |  |  |  | 
